Test [1] concerns the target T1, 2-amino-4-hydroxy-6-hydroxymethyldihydropteridin e pyrophosphokinase (Staphylococcus aureus, UniProt X5EH84).
T1 sequence (X5EH84 whole entry): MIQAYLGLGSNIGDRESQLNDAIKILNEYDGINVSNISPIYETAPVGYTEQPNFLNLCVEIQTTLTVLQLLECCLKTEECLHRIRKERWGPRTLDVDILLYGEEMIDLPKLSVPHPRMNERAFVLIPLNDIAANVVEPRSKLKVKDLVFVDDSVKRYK
In words: Binding affinity to biotinylated Staphylococcus aureus HPPK in presence of 1 mM ATP by SPR assay. An outline of the steps:
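Enzyme minimally biotinylated via maleimide-activated biotin, captured on streptavidin chip (~3800 RU). 3-fold serial dilutions, top concentration between 3 and 300 μM; 60 s contact at 30 μL·min−1, 60 s dissociation; duplicate or more; double-referenced, globally fitted where limited.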

Test [2] deals with T2, 2-amino-4-hydroxy-6-hydroxymethyldihydropteridine pyrophosphokinase (Escherichia coli (strain K12), UniProt P26281).
T2 sequence (P26281 whole entry): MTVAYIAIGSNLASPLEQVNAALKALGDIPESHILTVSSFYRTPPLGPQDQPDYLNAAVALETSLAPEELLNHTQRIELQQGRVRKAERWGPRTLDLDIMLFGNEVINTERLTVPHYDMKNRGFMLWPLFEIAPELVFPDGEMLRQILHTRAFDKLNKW
In words: Binding affinity to biotinylated Escherichia coli HPPK expressed in Escherichia coli BL21 (DE3) in presence of 1 mM ATP by SPR assay. An outline of the steps: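 N-terminal His6/TEV-cleavable construct expressed in E. coli BL21(DE3), Ni-NTA purified, His-tag cleaved, then size exclusion. Minimally biotinylated via NHS-activated biotin and captured on streptavidin chip (~4900 RU). Analytes in 3-fold serial dilutions, duplicate or more; sensorgrams solvent-corrected, double-referenced.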

Test [3] deals with T3, 2-amino-4-hydroxy-6-hydroxymethyldihydropteridin e pyrophosphokinase (Staphylococcus aureus) (UniProt X5EH84).
T3 sequence (whole entry): T1 sequence (X5EH84 whole entry)
In words: Binding affinity to AMPCPP-loaded and 15N/13C-labeled Staphylococcus aureus HPPK assessed a induction of chemical shift changes in 15N HSQC spectra by HNCA triple resonance 3D NMR spectroscopy.

Test [4] addresses T3, 2-amino-4-hydroxy-6-hydroxymethyldihydropteridin e pyrophosphokinase (Staphylococcus aureus). In words: Binding affinity to AMPCPP-loaded and 15N/13C-labeled Staphylococcus aureus HPPK assessed a induction of 1H-15N chemical shift perturbations by 2D 15N-FAST-HSQC NMR spectrscopy.

The source made the active and inactive calls. No cut-off for these calls is given here.

Take `Cc1ccc(C)c(CSc2nc3c(=O)[nH]c(N)nc3[nH]2)c1`: the Kd amounted to 1700 nM in test [1] and 12600 nM in test [2].
Turning to `Nc1nc2[nH]c(SCc3cccc(OC(F)(F)F)c3)nc2c(=O)[nH]1`, the Kd was determined as 1610 nM in test [1] and 5700 nM in test [2].
The matching figures for `Nc1nc2[nH]c(SCC(O)CO)nc2c(=O)[nH]1` (stereo not drawn): 13400 nM and 82000 nM.
For the molecule `CCN(C)C(=O)C(C)Sc1nc2c(=O)[nH]c(N)nc2[nH]1` (stereo not drawn), the Kd in test [1] turned out to be 46000 nM; in test [2] it was 120000 nM.
On to `Nc1nc2[nH]c(SCc3cccc(Cl)c3)nc2c(=O)[nH]1`, for which the Kd turned out to be 570 nM in test [1] and 1700 nM in test [2].
As to `Nc1nc2[nH]c(SCc3cccc([N+](=O)[O-])c3)nc2c(=O)[nH]1`, the Kd is 1400 nM in test [1] and 5800 nM in test [2].
For `Nc1nc2[nH]c(SCC(O)C(F)(F)F)nc2c(=O)[nH]1` (stereo not drawn), the Kd in test [1] is 3600 nM; in test [2], 97000 nM.
For the molecule `CN(C)C(=O)CSc1nc2c(=O)[nH]c(N)nc2[nH]1`, the figures for the Kd in test [1] and in test [2] were 1500 nM and 53000 nM, respectively.
As to `Nc1nc2[nH]c(SCCC3OCCCO3)nc2c(=O)[nH]1`, the Kd in test [1] is 7900 nM; in test [2], 23300 nM.
Consider `Cc1cccc(CSc2nc3c(=O)[nH]c(N)nc3[nH]2)c1`, for which the Kd in test [1] came to 380 nM; in test [2] it was 1700 nM.
Consider `CNC(=O)CSc1nc2c(=O)[nH]c(N)nc2[nH]1`, for which the Kd was determined as 8800 nM in test [1] and 50000 nM in test [2].
Consider `COc1cccc(CSc2nc3c(=O)[nH]c(N)nc3[nH]2)c1`, for which the Kd in test [1] turned out to be 650 nM; in test [2], 1800 nM.
In the same order, the values of `Cc1ccc(F)c(CSc2nc3c(=O)[nH]c(N)nc3[nH]2)c1` are 210 nM and 965 nM.
For `Nc1nc2[nH]c(SCc3ccc(C(F)(F)F)cc3)nc2c(=O)[nH]1`, in test [1], the Kd was 1930 nM.
Turning to `Nc1nc2[nH]c(SCc3ccccc3)nc2c(=O)[nH]1`, the result in test [3] and in test [4] was Active.
Take `COCCSc1nc2c(=O)[nH]c(N)nc2[nH]1`: the figures for the Kd in test [1] and in test [2] were 2760 nM and 52000 nM, respectively.
As for `Nc1nc2[nH]c(SCc3ccc(Br)cc3)nc2c(=O)[nH]1`, the Kd in test [1] worked out at 950 nM; in test [2] it was 2130 nM.
On to `Nc1nc2[nH]c(SCc3ccc(F)c(F)c3)nc2c(=O)[nH]1`, for which the Kd is 290 nM in test [1] and 2000 nM in test [2].
Consider `Cc1cccc(CSc2nc3c(=O)[nH]c(N)nc3[nH]2)c1C`, for which the results for the Kd in test [1] and in test [2] were 841 nM and 6100 nM, respectively.
Turning to `Nc1nc2[nH]c(SCc3cc(C(F)(F)F)cc(C(F)(F)F)c3)nc2c(=O)[nH]1`, the Kd in test [1] worked out at 1200 nM.
Take `Nc1nc2[nH]c(SCc3cccc(Br)c3)nc2c(=O)[nH]1`: the Kd was 3100 nM in test [1] and 7100 nM in test [2].
As to `Nc1nc2[nH]c(SCc3ccccc3Br)nc2c(=O)[nH]1`, the Kd in test [1] was found to be 1500 nM; in test [2], 8500 nM.
Turning to `Nc1nc2[nH]c(SCc3ccc(OC(F)(F)F)cc3)nc2c(=O)[nH]1`, the Kd in test [1] was 2100 nM; in test [2], 5200 nM.
The matching figures for `COc1ccc(CSc2nc3c(=O)[nH]c(N)nc3[nH]2)cc1`: 520 nM and 2200 nM.
Consider `Nc1nc2[nH]c(SCc3c(F)cccc3F)nc2c(=O)[nH]1`, for which the outcome in test [3] and in test [4] was Active. In addition, the Kd in test [1] was found to be 120 nM; in test [2] it was 1760 nM.
For `Nc1nc2[nH]c(SCC(=O)c3ccc(Br)cc3)nc2c(=O)[nH]1`, the Kd in test [1] came out at 570 nM; in test [2], 700 nM.
In the same order, the values of `Cc1cc(CSc2nc3c(=O)[nH]c(N)nc3[nH]2)ccc1F` are 3600 nM and 10100 nM.
Regarding `N#Cc1ccc(CSc2nc3nc(N)[nH]c(=O)c3[nH]2)cc1`, the result in test [3] and in test [4] was Active.
`Nc1nc2[nH]c(SCCCO)nc2c(=O)[nH]1`: the Kd in test [1] turned out to be 4600 nM; in test [2], 68000 nM.
The matching figures for `Cc1ccccc1CSc1nc2c(=O)[nH]c(N)nc2[nH]1`: 470 nM and 2500 nM.
With `CC(C)CNC(=O)CSc1nc2c(=O)[nH]c(N)nc2[nH]1`, the Kd in test [1] came to 13000 nM; in test [2], 59400 nM.
In the same order, the values of `Nc1nc2[nH]c(SCc3ccc(F)cc3F)nc2c(=O)[nH]1` are 260 nM and 1400 nM.
Consider `Cc1cc(C)cc(CSc2nc3c(=O)[nH]c(N)nc3[nH]2)c1`, for which the results for the Kd in test [1] and in test [2] were 2300 nM and 6900 nM, respectively.
For `Cc1cccc(CSc2nc3c(=O)[nH]c(N)nc3[nH]2)c1F`, the Kd is 2800 nM in test [1] and 10700 nM in test [2].
On to `Nc1nc2[nH]c(SCc3ccccc3Cl)nc2c(=O)[nH]1`, for which the Kd in test [1] was 1300 nM.
Consider `COc1ccc(CSc2nc3c(=O)[nH]c(N)nc3[nH]2)c(F)c1`, for which the Kd in test [1] came out at 300 nM; in test [2] it was 950 nM.
`Cc1cc(F)ccc1CSc1nc2c(=O)[nH]c(N)nc2[nH]1`: the Kd in test [1] was 1970 nM; in test [2] it was 16300 nM.
For `Nc1nc2[nH]c(SCCO)nc2c(=O)[nH]1`, the Kd in test [1] turned out to be 7600 nM; in test [2] it was 89200 nM.
Take `N#Cc1cc(F)ccc1CSc1nc2c(=O)[nH]c(N)nc2[nH]1`: the Kd in test [1] stood at 1200 nM; in test [2], 38000 nM.
Consider `Nc1nc2[nH]c(SCc3ccc(F)cc3)nc2c(=O)[nH]1`, for which the figures for the Kd in test [1] and in test [2] were 300 nM and 3900 nM, respectively.
As for `COc1ccc(C(=O)CSc2nc3nc(N)[nH]c(=O)c3[nH]2)cc1`, the result in test [4] was Active.
Regarding `N#Cc1ccc(CSc2nc3c(=O)[nH]c(N)nc3[nH]2)c(F)c1`, the outcome in test [3] and in test [4] was Active. Also, the Kd in test [1] came out at 590 nM; in test [2] it was 2700 nM.
For the molecule `N#Cc1cccc(CSc2nc3c(=O)[nH]c(N)nc3[nH]2)c1`, the Kd in test [1] was 770 nM; in test [2], 3500 nM.
As to `Nc1nc2[nH]c(SCc3ccccc3F)nc2c(=O)[nH]1`, the outcome in test [4] was Active.
Turning to `N#Cc1cc(CSc2nc3c(=O)[nH]c(N)nc3[nH]2)ccc1F`, the Kd in test [1] turned out to be 2100 nM; in test [2], 5300 nM.
`N#Cc1ccccc1CSc1nc2c(=O)[nH]c(N)nc2[nH]1`: the results for the Kd in test [1] and in test [2] were 510 nM and 23000 nM, respectively.
Turning to `Nc1nc2[nH]c(SCc3cccc(C(=O)O)c3)nc2c(=O)[nH]1`, the Kd in test [1] turned out to be 2600 nM; in test [2], 26000 nM.
As to `Nc1nc2[nH]c(SCCN3CCCC3=O)nc2c(=O)[nH]1`, in test [1], the Kd stood at 7900 nM.
For the molecule `Nc1nc2[nH]c(S)nc2c(=O)[nH]1`, in test [2], the Kd came out at 160000 nM.
Take `Nc1nc(O)c2[nH]c(SCc3ccc(Cl)cc3)nc2n1`: the Kd in test [1] turned out to be 1240 nM; in test [2], 4300 nM.
Turning to `Nc1nc2[nH]c(SCc3cccc(F)c3)nc2c(=O)[nH]1`, the results for the Kd in test [1] and in test [2] were 220 nM and 2600 nM, respectively.
Take `CCN(CC)C(=O)CSc1nc2c(=O)[nH]c(N)nc2[nH]1`: the Kd in test [1] was found to be 11000 nM; in test [2] it was 74200 nM.
As for `Nc1nc2[nH]c(SCc3ccccc3[N+](=O)[O-])nc2c(=O)[nH]1`, the Kd stood at 540 nM in test [1] and 5700 nM in test [2].
